Active and inactive are the calls of the source. The calls are words filed in the database; no cut-off is given here.
What was measured:
Rattus norvegicus [1] = experiment: Anticonvulsant activity was determined in rats at a dose of 30 mg/kg after 1 hour by MES test. (+ denotes activity in 0-25% of administered animals).; assay type: functional, organism-based; design: dose 30 mg/kg
Rattus norvegicus [2] = experiment: Anticonvulsant activity was determined in rats at a dose of 30 mg/kg after 4 hour by MES test. (+ denotes activity in 0-25% of administered animals).; assay type: functional, organism-based; design: dose 30 mg/kg
Mus musculus [3] = experiment: Anticonvulsant activity determined at 30 minutes after the administration of compound using MES test. (++= signify activity at 100 mg/kg); assay type: functional, organism-based; design: dose 100 mg/kg
In short: (§1)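 Male CF-1 albino mice (18-25 g) dosed intraperitoneally at 30, 100 or 300 mg/kg. Protection against maximal electroshock-induced seizures was scored 30 min or 4 h after dosing.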

[4] = Neurotoxicity determined at 4 hours after the administration of compound by rotarod test (- denotes activity at 300 mg/kg); assay type: toxicity, organism-based; design: dose 300 mg/kg; conditions: mouse, in vivo
In short: (§2)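 Male CF-1 mice dosed ip at 30, 100 or 300 mg/kg and tested 30 min or 4 h later on a 1-in. knurled rod turning at 6 rpm. A deficit was failure to stay on the rod for 1 min in each of three trials. Coding: ++ 100, + 300 mg/kg; - means none at 300 mg/kg.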

Rattus norvegicus [5] = experiment: Toxicity was determined in rats at a dose of 30 mg/kg after 4 hour. (+ denotes activity in 0-25% of administered animals).; assay type: functional, organism-based; design: dose 30 mg/kg
In short: (§3)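 Male Sprague-Dawley rats given a single oral dose of 30 mg/kg and assessed for toxicity 4 h after dosing, with at least four animals per time point. Score is the fraction of animals affected (+ 0-25%); - means no toxicity.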

Mus musculus [6] = experiment: Anticonvulsant activity determined at 4 hours after the administration of compound using MES test.(++= signify activity at 100 mg/kg); assay type: functional, organism-based; design: dose 100 mg/kg; in short: as §1
Rattus norvegicus [7] = experiment: Anticonvulsant ED50 activity by MES test in rats dosed orally; assay type: functional; conditions: po
In short: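 Male Sprague-Dawley rats (100-150 g) dosed orally. ED50 is the dose protecting 50% of animals against maximal electroshock-induced seizures. […]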

[8] = Neurotoxicity determined at 30 minutes after the administration of compound by rotarod test.(- denotes activity at 300 mg/kg); assay type: toxicity, organism-based; design: dose 300 mg/kg; conditions: mouse, in vivo, 0.5 h; in short: as §2
[9] = Apparent IC50 value by [3H]batrachotoxinin-A-20-alpha-benzoate-binding test performed in rat brain synaptosomes; assay type: subcellular
In short: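 Rat brain synaptosomes, about 400 µg protein per assay, incubated 2 h at 37 °C, pH 7.4, in choline chloride/HEPES/glucose/KCl medium with 10 nM [³H]batrachotoxinin-A-20α-benzoate and scorpion venom. Stopped with cold-free choline chloride/HEPES/CaCl₂/MgSO₄ washes, filtered on GF/B, bound radioactivity counted. Protein by Bradford. Apparent IC50 from quadruplicate measurements, mean ± SD.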

Rattus norvegicus [10] = experiment: Anticonvulsant activity was determined in rats at a dose of 30 mg/kg after 1 hour by MES test. (++++ denotes activity in 75-100% of administered animals); assay type: functional, organism-based; design: dose 30 mg/kg
Rattus norvegicus [11] = experiment: Anticonvulsant activity was determined in rats at a dose of 30 mg/kg after 4 hour by MES test. (++++ denotes activity in 75-100% of administered animals); assay type: functional, organism-based; design: dose 30 mg/kg
[12] = Neurotoxicity determined at 4 hours after the administration of compound by rotarod test(+ = signify activity at 300 mg/kg); assay type: toxicity, organism-based; design: dose 300 mg/kg; conditions: mouse, in vivo; in short: as §2
Mus musculus [13] = experiment: Anticonvulsant activity determined at 4 hours after the administration of compound using sc Ptz test.(+ = signify activity at 300 mg/kg); assay type: functional, organism-based; design: dose 300 mg/kg
In short: (§4)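 Male CF-1 mice (18-25 g) dosed ip at 30, 100 or 300 mg/kg. Pentylenetetrazol in 0.9% NaCl was injected sc at 0.01 mL/g. Tests were run 30 min or 4 h after dosing.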

Rattus norvegicus [14] = experiment: Anticonvulsant activity was determined in rats at a dose of 30 mg/kg after 2 hour by MES test. (+ denotes activity in 0-25% of administered animals).; assay type: functional, organism-based; design: dose 30 mg/kg
[15] = Toxicity was determined in rats at a dose of 30 mg/kg after 4 hour (- denotes no activity in administered animals).; assay type: organism-based; design: dose 30 mg/kg; conditions: rat, in vivo; in short: as §3
[16] = Neurotoxicity determined at 4 hours after the administration of compound by rotarod test(- denotes activity at 300 mg/kg); assay type: toxicity, organism-based; design: dose 300 mg/kg; conditions: mouse, in vivo; in short: as §2
Rattus norvegicus [17] = experiment: Anticonvulsant activity was determined in rats at a dose of 30 mg/kg after 1 hour by MES test. (++ denotes activity in 25-50% of administered animals).; assay type: functional, organism-based; design: dose 30 mg/kg
Mus musculus [18] = experiment: Anticonvulsant activity determined at 4 hours after the administration of compound using MES test.(+ = signify activity at 300 mg/kg); assay type: functional, organism-based; design: dose 300 mg/kg; in short: as §1
Rattus norvegicus [19] = experiment: Anticonvulsant activity was determined in rats at a dose of 30 mg/kg after 2 hour by MES test. (++++ denotes activity in 75-100% of administered animals); assay type: functional, organism-based; design: dose 30 mg/kg
Mus musculus [20] = experiment: Anticonvulsant activity determined at 30 minutes after the administration of compound using MES test. (+++ = activity at 30 mg/kg); assay type: functional, organism-based; design: dose 30 mg/kg; in short: as §1
[21] = Neurotoxicity determined at 30 minutes after the administration of compound by rotarod test.(++= signify activity at 100 mg/kg); assay type: toxicity, organism-based; design: dose 100 mg/kg; conditions: mouse, in vivo, 0.5 h; in short: as §2
Rattus norvegicus [22] = experiment: Anticonvulsant activity was determined in rats at a dose of 30 mg/kg after 15 minutes by MES test. (++++ denotes activity in 75-100% of administered animals); assay type: functional, organism-based; design: dose 30 mg/kg
Mus musculus [23] = experiment: Anticonvulsant activity determined at 4 hours after the administration of compound using sc Ptz test. (- denotes activity at 300 mg/kg); assay type: functional, organism-based; design: dose 300 mg/kg; in short: as §4
Rattus norvegicus [24] = experiment: Toxicity was determined in rats at a dose of 30 mg/kg after 4 hour. (- denotes no activity in administered animals).; assay type: functional, organism-based; design: dose 30 mg/kg; in short: as §3
[25] = Neurotoxicity determined at 4 hours after the administration of compound by rotarod test (++= signify activity at 100 mg/kg); assay type: toxicity, organism-based; design: dose 100 mg/kg; conditions: mouse, in vivo; in short: as §2
Rattus norvegicus [26] = experiment: Anticonvulsant activity was determined in rats at a dose of 30 mg/kg after 4 hour by MES test. (++ denotes activity in 25-50% of administered animals).; assay type: functional, organism-based; design: dose 30 mg/kg
Mus musculus [27] = experiment: Anticonvulsant activity determined at 30 minutes after the administration of compound using sc Ptz test. (+++ = activity at 30 mg/kg); assay type: functional, organism-based; design: dose 30 mg/kg; in short: as §4
Rattus norvegicus [28] = experiment: Anticonvulsant activity was determined in rats at a dose of 30 mg/kg after 30 minutes by MES test. (++++ denotes activity in 75-100% of administered animals); assay type: functional, organism-based; design: dose 30 mg/kg

Row | SMILES | Activity (Rattus norvegicus [2]) | Activity (Mus musculus [3]) | Activity (Mus musculus [6]) | ED50 (Rattus norvegicus [7]) | Activity [8] | IC50 [9] | Activity (Rattus norvegicus [10]) | other results
1 | Cc1cccc(C)c1N1C(=O)c2ccc(O)cc2C1=O | activity in 0-25% of administered animals | activity in 0-25% of administered animals | activity in 0-25% of administered animals | 369 µmol/kg | activity in 0-25% of administered animals | 1860 nM |  | Activity (Rattus norvegicus [1]): activity in 0-25% of administered animals; Activity [4]: activity in 0-25% of administered animals; Activity (Rattus norvegicus [5]): activity in 0-25% of administered animals
2 | O=C1NC(=O)C(c2ccccc2)(c2ccccc2)N1 [PHENYTOIN] |  |  |  | 121 µmol/kg |  | 860 nM |  | 
3 | Cc1cccc(C)c1N1C(=O)c2ccc([N+](=O)[O-])cc2C1=O |  | Activity at 300 mg/kg | Activity at 300 mg/kg | 131 µmol/kg | Activity at 300 mg/kg | 184000 nM | ++ | Activity (Rattus norvegicus [11]): ++; Activity [12]: Activity at 300 mg/kg; Activity (Mus musculus [13]): Activity at 300 mg/kg
4 | Cc1cccc(C)c1NC(=O)c1ccc(O)cc1 | activity in 0-25% of administered animals |  | activity in 0-25% of administered animals | 284 µmol/kg | activity in 0-25% of administered animals | 350 nM |  | Activity (Rattus norvegicus [14]): activity in 0-25% of administered animals; Activity [15]: activity in 0-25% of administered animals; Activity [16]: activity in 0-25% of administered animals; Activity (Rattus norvegicus [17]): activity in 0-25% of administered animals
5 | Cc1ccc(N)c(C)c1N1C(=O)c2ccccc2C1=O |  |  |  |  |  |  |  | Activity (Mus musculus [18]): signifies activity at 300 mg/kg
6 | Cc1cccc(C)c1N1C(=O)c2ccc(N)cc2C1=O |  |  | Active | 25.3 µmol/kg |  | 110 nM | Active | Activity (Rattus norvegicus [19]): Active; Activity (Mus musculus [20]): Active; Activity [21]: Active; Activity (Rattus norvegicus [22]): Active; Activity (Mus musculus [23]): inactive; Activity (Rattus norvegicus [24]): Not toxic; Activity [25]: Active; Activity (Rattus norvegicus [26]): Weak activity; Activity (Mus musculus [27]): Active; Activity (Rattus norvegicus [28]): Active
